Measured values gathered from unrelated publications.
Observed: cell growth or viability

For CC1(C)CCC(CN2CCN(c3ccc(C(=O)NS(=O)(=O)c4ccc(NCC5CCOCC5)c([N+](=O)[O-])c4)c(Oc4cnc5[nH]ccc5c4)c3)CC2)=C(c2ccc(Cl)cc2)C1, the IC50 was over 10 µM (MB002; 7 days).
The IC50 of CC(=O)c1sc(=NN=C(C)c2c(O)c3ccccc3oc2=O)[nH]c1C is reported as over 100 µM (human Skin fibroblast; MTT; 48 h).
The IC50 of Oc1ccc(Nc2nc(-c3ccc(Cl)cc3)cs2)cc1 is reported as 23.6 µM (WM278; MTS; 72 h).
For CN1CCN(CCOc2cc(OC3CCOCC3)c3c(Nc4c(Cl)ccc5c4OCO5)ncnc3c2)CC1, the IC50 was over 10 µM (HD-MB03; 7 days).
COc1cc(Nc2nccc(-c3cnn4nc(OC)ccc34)n2)cc(C(F)(F)F)c1 gave an IC50 of 1.3 µM (T84; ATP luminescence).
O=C(N/N=C/c1c(O)ccc2ccccc12)c1cc(-c2ccc3ccccc3c2)n[nH]1 has an IC50 of 8 µM (WM278; MTS; 48 h).
With CC(=NN=c1sc(N=Nc2ccccc2)c(C)n1C)c1c(O)c2ccccc2oc1=O the IC50 was over 100 µM (human Skin fibroblast; MTT; 48 h).
CC(C)C[C@H](NC(=O)[C@H](Cc1ccccc1)NC(=O)c1cnccn1)B(O)O has an IC50 of 0.018 µM (T84; ATP luminescence).
Cn1ncnc1[C@H]1c2n[nH]c(=O)c3cc(F)cc(c23)N[C@@H]1c1ccc(F)cc1 gave an IC50 of 0.00373 µM (MB002; 7 days).
CC(=NN=c1scc(-c2ccccc2)n1C)c1c(O)c2ccccc2oc1=O has an IC50 of over 100 µM (human Skin fibroblast; MTT; 48 h).
